Experimental data collected from several papers.
Each line is one published result; the experiments were not run side by side.
EGFR: Epidermal growth factor receptor (EGFR, Homo sapiens, UniProt P00533)
EGFR G719S: Epidermal growth factor receptor (EGFR, Homo sapiens, UniProt P00533, G719S)
EGFR L858R/T790M: Epidermal growth factor receptor (EGFR, Homo sapiens, UniProt P00533, L858R/T790M)
EGFR L858R: Epidermal growth factor receptor (EGFR, Homo sapiens, UniProt P00533, L858R)
EGFR del752-759: Epidermal growth factor receptor (EGFR, Homo sapiens, UniProt P00533, del752-759)

SMILES	target	test	setting	quantity	result
CC(C)(C)c1nc2c(s1)c1nc(N)ncc1c1ccc(NS(=O)(=O)c3c(F)cccc3F)c(F)c12	EGFR	enzyme activity, inhibitor, radiometric	1 µM	remaining activity	104%
CN(C)c1nccc(-c2cnn3ncccc23)n1	EGFR G719S	binding	1 µM	remaining binding	100%
O=C1Nc2ccc(Cl)cc2C1=Cc1cc(Cl)c(O)c(Cl)c1	EGFR	cell-free assay	0.5 µM	remaining signal	93.5%
C=CC(=O)Nc1cccc(Oc2nc(Nc3ccc(N4CCN(C)CC4)cc3)nc3ccsc23)c1	EGFR L858R/T790M	enzyme activity, inhibitor, ELISA	0.1 µM	inhibition	98.4%
COc1cc(-c2cc(-c3ccc(N4CCNCC4)cc3)cnc2N)cc(OC)c1OC	EGFR L858R	enzyme activity, inhibitor	1 µM	inhibition	76%
Cc1nc(C2CCN(C(=O)c3ccc(OC(F)(F)F)cc3N)CC2)c2ncc(N3CCN(C)CC3)cc2n1	Epidermal growth factor receptor (EGFR, Homo sapiens, UniProt P00533, A750P/del747-749)	cell-free assay, competition with immobilised ligand	1 µM	remaining binding	70%
c1cnn2ncc(-c3ccnc(N4CCC45COC5)n3)c2c1	EGFR del752-759	binding	1 µM	remaining binding	67%
Cc1ccc(C(=O)Nc2ccc(CN3CCN(C)CC3)c(C(F)(F)F)c2)cc1C#Cc1cnc2cccnn12	Epidermal growth factor receptor (EGFR, Homo sapiens, UniProt P00533, G719C)	cell-free assay	23.5 nM	remaining signal	88%
N#Cc1ccc(Nc2ccc3[nH]c(=O)[nH]c3c2)c(Cl)c1	Epidermal growth factor receptor (EGFR, Homo sapiens, UniProt P00533, del747-750/T751S)	cell-free assay, competition with immobilised ligand	1 µM	remaining binding	100%
Cc1cc(NC(=O)c2cccc3cc(-c4cccc5[nH]nc(N)c45)ccc23)ccc1F	EGFR	enzyme activity, inhibitor	0.1 µM	activity vs control	103%
COc1cc2ncnc(Nc3ccc(Oc4ccccc4)c(C)c3C)c2cc1OC	EGFR L858R	enzyme activity, inhibitor	1 µM	inhibition	65%
CN(C)C1CCN(CC#Cc2nn(C3CCCC3)c3nc(NCc4ccccc4)ncc23)C1 (stereo not drawn)	EGFR	enzyme activity, inhibitor, FRET	0.1 µM	inhibition	14%
CN([C@@H]1CCc2c(CC(=O)O)c3ccccc3n2C1)S(=O)(=O)c1ccc(F)cc1	Epidermal growth factor receptor (EGFR, Homo sapiens, UniProt P00533, L861Q)	cell-free assay, competition with immobilised ligand	1 µM	remaining binding	100%
Cc1ccc(NC(=O)c2ccc(C)c(C(F)(F)F)c2)cc1C#Cc1nn(C2CCC(O)CC2)c2ncnc(N)c12 (stereo not drawn)	EGFR L858R/T790M	cell-free assay	10 µM	remaining signal	0%
O=C(Nc1ccc(Oc2ccc(F)cc2)cc1)N1CCc2ncccc2[C@H]1c1ccc(F)cc1	EGFR del752-759	cell-free assay, competition with immobilised ligand	1 µM	remaining binding	80%
N[C@@H]1CCN(c2nccc(-c3cnn4ncccc34)n2)C1	EGFR	binding	1 µM	remaining binding	75%
CC(C)[C@@H]1NC(=O)CCNC(=O)CCNC(=O)[C@H](Cc2ccc(O)cc2)NC(=O)[C@H](Cc2ccc(O)cc2)NC(=O)[C@H](Cc2ccccc2)NC(=O)[C@@H](Cc2ccc(O)cc2)NC(=O)CSC[C@@H](C(=O)NCC(N)=O)NC(=O)CCNC(=O)[C@H](CCCNC(=N)N)NC(=O)[C@H](CCCNC(=N)N)NC(=O)[C@H](Cc2ccc(O)cc2)NC(=O)[C@H](C(C)C)NC(=O)[C@H](C(C)C)NC(=O)[C@H](CC(N)=O)NC1=O	EGFR	binding, SPR		kon	217000 M⁻¹ s⁻¹
NS(=O)(=O)c1cc(NC(=O)C2(c3ccccc3Cl)CC2)ccc1Oc1cccc(Cl)c1	EGFR G719S	cell-free assay, competition with immobilised ligand	1 µM	remaining binding	98%
Nc1ncnc2occ(-c3ccc(NC(=O)Nc4cc(C(F)(F)F)ccc4F)cc3)c12	EGFR	cell-free assay	20 µM	remaining signal	13%
O=C1CCc2cc(Nc3cc(OC4CCOCC4)c([N+](=O)[O-])cc3Cl)ccc2N1	Epidermal growth factor receptor (EGFR, Homo sapiens, UniProt P00533, T790M)	cell-free assay, competition with immobilised ligand	1 µM	remaining binding	85%
CN(c1nccc(-c2cnn3ncccc23)n1)C1CC1	EGFR G719S	binding	1 µM	remaining binding	100%
